Compounds with a hit are over-represented: about 2% of the library has one in this group of screens.
NR2E3 ag-1 – inhibitors of NR2E3-RetCOR corepressor binding, primary screen, NR2E3 agonist project, biochemical, TR-FRET, GST-NR2E3, biotin-RetCOR; AID 2300, 2010; Photoreceptor-specific nuclear receptor (Homo sapiens), Q9Y5X4; 0.12% of 320,000 active; inhibition of corepressor binding, % at 4.78 µM; 1536-well;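 active = percent inhibition above the cutoff of mean plus 3 SD of all tested compounds, set per screening campaign, cut at about 20% in these data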
Target sequence (Q9Y5X4 whole entry, looked up): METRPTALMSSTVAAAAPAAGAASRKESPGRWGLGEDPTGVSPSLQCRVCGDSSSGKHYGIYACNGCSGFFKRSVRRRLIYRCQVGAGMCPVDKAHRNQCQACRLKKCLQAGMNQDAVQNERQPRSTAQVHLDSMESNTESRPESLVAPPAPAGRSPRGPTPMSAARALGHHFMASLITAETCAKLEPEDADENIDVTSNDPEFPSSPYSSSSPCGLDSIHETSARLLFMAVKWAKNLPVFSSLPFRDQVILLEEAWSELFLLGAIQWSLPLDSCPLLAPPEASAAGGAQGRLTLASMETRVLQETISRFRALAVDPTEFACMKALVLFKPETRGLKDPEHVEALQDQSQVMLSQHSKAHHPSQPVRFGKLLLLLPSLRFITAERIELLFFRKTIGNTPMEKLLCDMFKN
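Material: NR2E3–RetCOR corepressor complex | Quantity: 1.35 nM GST-tagged NR2E3 final | Schedule: 5 h at 4 °C | Replication: Singlicate compound wells | Reagent: RetCOR corepressor, biotinylated, 7 nM | Controls: Biotin wells as high control, 0.6% DMSO wells as low control | Signal: TR-FRET, Eu(K)-anti-GST donor, streptavidin-D2 acceptor, ex 340, em 617/671 nm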
Neddylation inh – inhibitors of cullin neddylation, primary screen, biochemical, TR-FRET, uHTS, NAE and Ubc12; 0.58% of 360,000 active; calls only at 25 µM; AID 651699, 2012; in the data active = inhibition above about 36%
NR1D1 modulator – modulators of Rev-erb alpha DNA binding, primary screen, biochemical, FITC-DNA, fluorescence polarization, uHTS; Nuclear receptor subfamily 1 group D member 1 (Homo sapiens), P20393; Rev-erbα–FITC-DNA binding, 90 min; activity, % at 10 µM; 0.79% of 370,000 active; AID 1259318, 2017;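 active = activity above about 14%, limit read from the data; passing the limit was not always enough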
NR2E3 ag-2 – NR2E3 agonists in two-hybrid cells, primary screen, cell-based, luminescence, CHO-S, Gal4-NCOR/VP16-NR2E3 | inhibition of corepressor binding, % at 3.98 µM | 0.35% of 360,000 active | luciferase;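 active = inhibition above the mean of all tested compounds plus 3 SD, cut at about 70% in these data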;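 also: higher means lower luciferase signal from less NR2E3 corepressor binding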
PG9 Ab binder – binders of HIV-1 gp120 antibody PG9, primary screen, biochemical, TR-FRET; TR-FRET gp120-PG9 antibody binding; inhibition, % at 6.7 µM; 0.43% of 360,000 active; AID 624416, 2012; in the data active = inhibition above about 8.5%
Neddyl inh conf – blockade of NEDD8 conjugation to cullin – biochemical, TR-FRET, single concentration, confirmation; shares compounds with Neddylation inh; calls only at 25 µM; 13% of 1,800 active; AID 652217, 2013; TR-FRET cullin neddylation biochemical assay; in the data active = inhibition above about 40%;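 also: neddylation substrate is the cullin 1 ring ligase complex with SKP2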
Each line names hits and unclear results; the compound was inactive in the other large screens (follow-up assays come after a bar, where shown).

O=C(NCCO)c1ccc2c3n(nc2c1)-c1ccccc1CO3	Neddylation inh active | Neddyl inh conf inactive
COc1ccc2nc3ccccc3[n+]([O-])c2c1	Neddylation inh active (no result: NR2E3 ag-1)
CC(=O)N1CCN(c2ccc(NC(=O)c3ccc(OCc4ccccc4)cc3)cc2)CC1	Neddylation inh active | Neddyl inh conf inactive
O=C(O)[C@@H]1Cc2c([nH]c3ccccc23)C2CCC(=O)N21 (stereo not given in full)	Neddylation inh active | Neddyl inh conf inactive
CCOC(=O)c1[nH]c2ccc(F)cc2c1NC(=O)CN1CCN(C/C=C/c2ccccc2)CC1	Neddylation inh active | Neddyl inh conf inactive
Cc1cc(N2CCN(CC(C)(C)O)C[C@@H]2C)ccc1N1CCN(CC(C)(C)O)[C@@H](C)C1	none (no result: NR2E3 ag-1, Neddylation inh, NR2E3 ag-2)
CC(C(=O)NC1CCCC1)N1C(=O)c2cccc3cccc1c23 (stereo not given)	Neddylation inh active | Neddyl inh conf inactive
CC1(C)CC(=O)c2c(O)cc(OCC(=O)Nc3ccc(S(N)(=O)=O)cc3)cc2O1	none
CNC(=O)C[C@H]1C(=O)N(CCc2ccccc2)C[C@@H]1c1ccc(OC)cc1	none (no result: NR2E3 ag-1)
O=C(NC(=S)Nc1cccc(O)c1)C1CCCCC1	none (no result: NR2E3 ag-1)
COc1ccc(C(=O)NCc2cccc(Cl)c2)cc1S(=O)(=O)N1CCOCC1	none
CC(C)Cc1ccc(C(C)C(=O)Nc2nccs2)cc1 (stereo not given)	none
CCCCCCN1C[C@@H](O)[C@H](n2cc(COC(=O)c3ccccc3)nn2)C[C@@H]1c1ccc(OC)cc1	none (no result: NR2E3 ag-1)
COc1cc(NC(=O)N[C@@H](Cc2c[nH]c3ccccc23)C(=O)O)c(C(=O)O)cc1OC	Neddylation inh active (not shown: NR2E3 ag-1)
CCOc1ccc(N/C=C/C(=O)c2ccc(OC)c(OC)c2)cc1	Neddylation inh active | Neddyl inh conf inactive
Cc1ccsc1/C=N/Nc1nc(Cl)c(Cl)cc1Cl	Neddylation inh active | Neddyl inh conf inactive
CCCOc1cccc(C2C(C(=O)c3ccc(C)o3)=C(O)C(=O)N2CCN2CCOCC2)c1 (stereo not given)	none
CSc1nc(N)nc(SCC(=O)OC(C)C)c1C#N	none
CN(C)CCCNC(=O)C[C@H]1C[C@H](C(=O)N2CCCCC2)[C@@]2(C)c3[nH]c4cc(-c5ccco5)ccc4c3CCN2C1=O	Neddylation inh active (no result: NR2E3 ag-1) | Neddyl inh conf inactive
COc1ccc(N(Cc2cc(=O)[nH]c3ccccc23)C(=O)CCl)cc1	none
O=C(Cn1c2ccccc2c(=O)c2ccccc21)Nc1ccccc1F	none (not shown: Neddylation inh)
Cc1nc(SCc2nc3ccccc3[nH]2)c2oc3ccccc3c2n1	none
C#CCCN([C@H](C(=O)OC)C(C)CC)S(=O)(=O)c1ccccc1Br (stereo not given in full)	none (no result: NR2E3 ag-1, Neddylation inh, NR2E3 ag-2, PG9 Ab binder)
Cc1cc(OC(=O)c2cc([N+](=O)[O-])ccc2Cl)c([N+](=O)[O-])c(=O)[nH]1	none
CCc1ccc(S(=O)(=O)Nc2c(NC3CCCCC3)c3ccccc3oc2=O)cc1	Neddylation inh active (no result: NR1D1 modulator, PG9 Ab binder) | Neddyl inh conf active
COCCNC(=O)c1cnn2c(C(F)F)cc(-c3ccccc3)nc12	Neddylation inh active | Neddyl inh conf inactive
COc1cc(OC)c(NC(=O)C(Sc2nc(C)cc(C)c2C#N)c2ccccc2)cc1Cl (stereo not given)	none (no result: NR2E3 ag-1, Neddylation inh, NR2E3 ag-2)
O=C(Nc1c(Cl)cccc1Cl)c1ccc(-c2ccccc2)cc1	none
COc1ccc(-c2nn(-c3ccccc3)cc2C2CC(c3cccs3)=NN2C(=O)CCC(=O)O)cc1 (stereo not given)	Neddylation inh active | Neddyl inh conf inactive
COC(=O)C1=C(C)N=C2SC(C#N)=C(N)N2C1c1ccc(OCc2ccccc2)cc1 (stereo not given)	Neddylation inh active | Neddyl inh conf inactive
Cc1nc(SCC(=O)N(C)Cc2ccco2)c2c(C)c(C)sc2n1	none

Screening data: PubChem, several laboratories
